Source: ChEMBL document CHEMBL4270573, “Novel nicotinoyl pyrazoline derivates bearing N-methyl indole moiety as antitumor agents: Design, synthesis and evaluation” (Eur J Med Chem, 2018)
The source made the active and inactive calls. The rule behind the calls is not given here.

Key:
[1] = Cytotoxicity against HEK293T cells assessed as reduction in cell viability after 48 hrs by MTT assay; type: cell-based, HEK-293T; conditions: human
MCF7 = assay: Growth inhibition of human MCF7 cells after 48 hrs by MTT assay; type: functional; conditions: MCF7, 48 h
Procedure, shortened: (§1)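 Proliferation read-out; GI50 taken as the concentration giving 50% reduction of cancer cell proliferation.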

[2] = Inhibition of porcine brain tubulin polymerization measured over 30 mins; design: species or system Sus scrofa
HeLa [3] = assay: Growth inhibition of human HeLa cells after 48 hrs by MTT assay; type: functional; procedure, shortened: as §1
A549 = assay: Growth inhibition of human A549 cells after 48 hrs by MTT assay; type: functional; conditions: A549, 48 h; procedure, shortened: as §1
HepG2 = assay: Growth inhibition of human HepG2 cells after 48 hrs by MTT assay; type: functional; conditions: HepG2, 48 h; procedure, shortened: as §1
Tubulin (Homo sapiens) [4] = target: T1, Tubulin (Homo sapiens) (UniProt P68371+Q9H4B7+P0DPH7+P68366+Q13509+Q71U36+P04350+Q3ZCM7+P07437+P68363+Q9BQE3+Q6PEY2+Q13885+Q9BVA1+Q9BUF5); assay: Inhibition of tubulin polymerization in human HepG2 cells assessed as abnormal microtubule network formation at 0.04 uM after 12 hrs by DAPI staining based immunofluorescence confocal laser scanning microscopic analysis; type: cell-based
Tubulin (Homo sapiens) [5] = target: T1, Tubulin (Homo sapiens); assay: Inhibition of tubulin polymerization in human HeLa cells assessed as abnormal microtubule network formation at 0.04 uM after 12 hrs by DAPI staining based immunofluorescence confocal laser scanning microscopic analysis; type: cell-based
HeLa [6] = assay: Antitumor activity against human HeLa cells xenografted in nude mouse assessed as tumor weight at 10 mg/kg, ip after 14 days (reference value: 1.54 g); type: functional
HeLa [7] = assay: Antitumor activity against human HeLa cells xenografted in nude mouse assessed as necrosis of tumor cells at 10 mg/kg, ip after 14 days by hematoxylin and eosin staining based microscopic analysis; type: functional, organism-based
Procedure, shortened: (§2)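 Excised tumours and heart, liver, kidney and spleen were H&E-stained and examined microscopically. Tumour scoring covered cell arrangement and necrosis. Organ scoring covered inflammatory infiltration, edema, necrosis and cell morphology.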

HeLa [8] = assay: Antitumor activity against human HeLa cells xenografted in nude mouse assessed as tumor volume at 10 mg/kg, ip after 14 days (reference value: 2292.17 mm3); type: functional
HeLa [9] = assay: Antitumor activity against human HeLa cells xenografted in nude mouse assessed as loose and irregular arrangement of tumor cells at 10 mg/kg, ip after 14 days by hematoxylin and eosin staining based microscopic analysis; type: functional, organism-based; procedure, shortened: as §2
Bos taurus = organism: Bos taurus; assay: Inhibition of colchicine binding to calf brain tubulin preincubated for 1 hr followed by colchicine addition measured after 1 hr by UPLC-MS/MS analysis

Cn1cc(C2CC(c3ccc(Cl)cc3)=NN2C(=O)c2cccnc2)c2cc(Br)ccc21 (configuration not stated)
CC50 at 48 h [1]: > 300 µM
GI50 (MCF7): 8.1 µM
IC50 [2]: 19.4 µM
GI50 (HeLa [3]): 5.2 µM
GI50 (A549): 7.65 µM
GI50 (HepG2): 5.8 µM

COc1cc(C2=NN(C(=O)c3ccc(C)nc3)C(c3cn(C)c4ccccc34)C2)cc(OC)c1OC (configuration not stated)
CC50 at 48 h [1]: > 300 µM
GI50 (MCF7): 0.18 µM
IC50 [2]: 2.3 µM
GI50 (HeLa [3]): 0.21 µM
GI50 (A549): 0.23 µM
GI50 (HepG2): 0.31 µM

COc1ccc(C2=NN(C(=O)c3cccnc3)C(c3cn(C)c4ccc(Br)cc34)C2)cc1OC (configuration not stated)
CC50 at 48 h [1]: > 300 µM
GI50 (MCF7): 1.17 µM
IC50 [2]: 5.6 µM
GI50 (HeLa [3]): 2.09 µM
GI50 (A549): 2.38 µM
GI50 (HepG2): 2.45 µM

Cn1cc(C2CC(c3ccccc3)=NN2C(=O)c2cccnc2)c2cc(Br)ccc21 (configuration not stated)
CC50 at 48 h [1]: > 300 µM
GI50 (MCF7): 1.52 µM
IC50 [2]: 3.4 µM
GI50 (HeLa [3]): 1.73 µM
GI50 (A549): 1.6 µM
GI50 (HepG2): 2.52 µM

Cn1cc(C2CC(c3ccc(F)cc3)=NN2C(=O)c2cccnc2)c2cc(Br)ccc21 (configuration not stated)
CC50 at 48 h [1]: > 300 µM
GI50 (MCF7): 0.48 µM
IC50 [2]: 5.2 µM
GI50 (HeLa [3]): 0.63 µM
GI50 (A549): 1.38 µM
GI50 (HepG2): 0.48 µM

COc1ccc2c(c1)c(C1CC(c3ccccc3)=NN1C(=O)c1cccnc1)cn2C (configuration not stated)
CC50 at 48 h [1]: > 300 µM
GI50 (MCF7): 1.16 µM
IC50 [2]: 4.3 µM
GI50 (HeLa [3]): 3.59 µM
GI50 (A549): > 10 µM
GI50 (HepG2): 5.11 µM

COc1ccc2c(c1)c(C1CC(c3ccc(F)cc3)=NN1C(=O)c1ccc(OC)nc1)cn2C (configuration not stated)
CC50 at 48 h [1]: > 300 µM
GI50 (MCF7): 0.48 µM
IC50 [2]: 2.6 µM
GI50 (HeLa [3]): 0.41 µM
GI50 (A549): 0.71 µM
GI50 (HepG2): 0.22 µM

Cn1cc(C2CC(c3ccccc3)=NN2C(=O)c2ccncc2)c2ccccc21 (configuration not stated)
CC50 at 48 h [1]: 97.3 µM
GI50 (MCF7): 1.11 µM
IC50 [2]: > 40 µM
GI50 (HeLa [3]): 0.59 µM
GI50 (A549): 0.99 µM
GI50 (HepG2): 0.63 µM

COc1ccc2c(c1)c(C1CC(c3ccc(Br)cc3)=NN1C(=O)c1ccc(OC)nc1)cn2C (configuration not stated)
CC50 at 48 h [1]: > 300 µM
GI50 (MCF7): 6.96 µM
IC50 [2]: 19.3 µM
GI50 (HeLa [3]): > 10 µM
GI50 (A549): > 10 µM
GI50 (HepG2): > 10 µM

COc1cccc(C2=NN(C(=O)c3cccnc3)C(c3cn(C)c4ccc(OC)cc34)C2)c1 (configuration not stated)
CC50 at 48 h [1]: 125 µM
GI50 (MCF7): 0.81 µM
IC50 [2]: 2.1 µM
GI50 (HeLa [3]): 1.27 µM
GI50 (A549): 1.02 µM
GI50 (HepG2): 0.91 µM

CC(=O)O[C@H]1C(=O)[C@@]2(C)[C@H]([C@H](OC(=O)c3ccccc3)[C@]3(O)C[C@H](OC(=O)[C@H](O)[C@@H](NC(=O)c4ccccc4)c4ccccc4)C(C)=C1C3(C)C)[C@]1(OC(C)=O)CO[C@@H]1C[C@@H]2O
inhibition (Tubulin (Homo sapiens) [4]): inactive
inhibition (Tubulin (Homo sapiens) [5]): inactive

COc1ccc(C2=NN(C(=O)c3ccncc3)C(c3cn(C)c4ccc(Br)cc34)C2)cc1OC (configuration not stated)
CC50 at 48 h [1]: > 300 µM
GI50 (MCF7): > 10 µM
IC50 [2]: 17.8 µM
GI50 (HeLa [3]): > 10 µM
GI50 (A549): 4.25 µM
GI50 (HepG2): > 10 µM

Cn1cc(C2CC(c3ccccc3)=NN2C(=O)c2cccnc2Cl)c2ccccc21 (configuration not stated)
CC50 at 48 h [1]: > 300 µM
GI50 (MCF7): > 10 µM
IC50 [2]: > 40 µM
GI50 (HeLa [3]): > 10 µM
GI50 (A549): > 10 µM
GI50 (HepG2): > 10 µM

COc1ccc2c(c1)c(C1CC(c3ccc(Cl)cc3)=NN1C(=O)c1ccc(OC)nc1)cn2C (configuration not stated)
CC50 at 48 h [1]: > 300 µM
GI50 (MCF7): 3.71 µM
IC50 [2]: 15.6 µM
GI50 (HeLa [3]): 2.26 µM
GI50 (A549): 3.39 µM
GI50 (HepG2): 2.08 µM

Cn1cc(C2CC(c3ccc(Br)cc3)=NN2C(=O)c2cccnc2)c2cc(Br)ccc21 (configuration not stated)
CC50 at 48 h [1]: > 300 µM
GI50 (MCF7): 11.8 µM
IC50 [2]: 18.4 µM
GI50 (HeLa [3]): > 10 µM
GI50 (A549): > 10 µM
GI50 (HepG2): 6.91 µM

COc1ccc(C2=NN(C(=O)c3cccnc3)C(c3cn(C)c4ccc(Br)cc34)C2)cc1 (configuration not stated)
CC50 at 48 h [1]: > 300 µM
GI50 (MCF7): 1.56 µM
IC50 [2]: 4.5 µM
GI50 (HeLa [3]): 0.89 µM
GI50 (A549): 1.19 µM
GI50 (HepG2): 0.54 µM

Cn1cc(C2CC(c3ccccc3)=NN2C(=O)c2cccnc2)c2ccccc21 (configuration not stated)
CC50 at 48 h [1]: > 300 µM
GI50 (MCF7): 7.2 µM
IC50 [2]: 26.7 µM
GI50 (HeLa [3]): > 10 µM
GI50 (A549): > 10 µM
GI50 (HepG2): 4.63 µM

COc1cc(C2=NN(C(=O)c3cccnc3)C(c3cn(C)c4ccc(Br)cc34)C2)cc(OC)c1OC (configuration not stated)
CC50 at 48 h [1]: 131 µM
GI50 (MCF7): > 10 µM
IC50 [2]: > 40 µM
GI50 (HeLa [3]): > 10 µM
GI50 (A549): > 10 µM
GI50 (HepG2): > 10 µM

COc1ccc2c(c1)c(C1CC(c3cc(OC)c(OC)c(OC)c3)=NN1C(=O)c1ccc(OC)nc1)cn2C (configuration not stated)
CC50 at 48 h [1]: > 300 µM
GI50 (MCF7): > 10 µM
IC50 [2]: > 40 µM
GI50 (HeLa [3]): > 10 µM
GI50 (A549): > 10 µM
GI50 (HepG2): > 10 µM

COc1ccc(C2=NN(C(=O)c3ccc(OC)nc3)C(c3cn(C)c4ccc(OC)cc34)C2)cc1 (configuration not stated)
CC50 at 48 h [1]: > 300 µM
GI50 (MCF7): 0.56 µM
IC50 [2]: 2.3 µM
GI50 (HeLa [3]): 0.18 µM
GI50 (A549): 0.45 µM
GI50 (HepG2): 0.23 µM

COc1cccc(C2=NN(C(=O)c3ccc(OC)nc3)C(c3cn(C)c4ccc(OC)cc34)C2)c1 (configuration not stated)
CC50 at 48 h [1]: > 300 µM
GI50 (MCF7): 0.13 µM
IC50 [2]: 1.9 µM
GI50 (HeLa [3]): 0.34 µM
GI50 (A549): 0.47 µM
GI50 (HepG2): 0.19 µM

COc1ccc(C(=O)N2N=C(c3ccccc3)CC2c2cn(C)c3ccccc23)cn1 (configuration not stated)
CC50 at 48 h [1]: > 300 µM
GI50 (MCF7): 4.31 µM
IC50 [2]: 9.7 µM
GI50 (HeLa [3]): 3.98 µM
GI50 (A549): 3.04 µM
GI50 (HepG2): 3.13 µM

Cn1cc(C2CC(c3ccccc3)=NN2C(=O)c2ccc(Cl)nc2)c2ccccc21 (configuration not stated)
CC50 at 48 h [1]: > 300 µM
GI50 (MCF7): 9.25 µM
IC50 [2]: 31.7 µM
GI50 (HeLa [3]): 8.31 µM
GI50 (A549): 8.46 µM
GI50 (HepG2): 7.91 µM

Cc1ccc(C(=O)N2N=C(c3ccccc3)CC2c2cn(C)c3ccccc23)cn1 (configuration not stated)
CC50 at 48 h [1]: 154 µM
GI50 (MCF7): 4.01 µM
IC50 [2]: 13.2 µM
GI50 (HeLa [3]): 2.39 µM
GI50 (A549): 1.19 µM
GI50 (HepG2): 1.22 µM

COc1ccc(/C=C\c2cc(OC)c(OC)c(OC)c2)cc1O [COMBRETASTATIN A4]
CC50 at 48 h [1]: > 300 µM
Activity (HeLa [6]): 0.59 g
GI50 (MCF7): 0.14 µM
Activity (HeLa [7]): Active
IC50 [2]: 2.1 µM
GI50 (HeLa [3]): 0.092 µM
Activity (HeLa [8]): 918.61 mm3
GI50 (A549): 0.31 µM
Activity (HeLa [9]): Active
inhibition (Bos taurus): Active
GI50 (HepG2): 0.17 µM

COc1ccc2c(c1)c(C1CC(c3ccccc3)=NN1C(=O)c1ccc(OC)nc1)cn2C (configuration not stated)
CC50 at 48 h [1]: > 300 µM
GI50 (MCF7): 0.99 µM
IC50 [2]: 2.9 µM
GI50 (HeLa [3]): 1.1 µM
GI50 (A549): 1.11 µM
GI50 (HepG2): 1.33 µM
